Hits are enriched below; roughly 4.2% of the tested compounds scored in any of these assays.
KCC2 mod = KCC2 cotransporter modulators, thallium flux, primary screen, cell-based, HEK293 KCC2, FluoZin-2 fluorescence, MLSMR; KCC2 cells, thallium flux FluoZin-2 fluorescence; B-score of Tl+ flux slope (higher = more flux/activation; lower = inhibition) at 10 µM; hit rate 2.2% among 190,000; AID 1456, 2008;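 active means thallium flux slope and its plate-corrected score both differing from the plate sample mean at a set confidence after two filtering rounds, in either direction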;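 further: slope of fluorescence scaled to starting intensity during 10 to 20 s after thallium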
SKKanGAS inh = S. pyogenes SKKanGAS growth inhibitors in kanamycin, primary screen, streptokinase expression inhibitor project, SKKanGAS strain, BacTiter-Glo luminescence. AID 1662, 2009. inhibition, % at 7.5 µM. hit rate 1.3% among 300,000. 6 h;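 active means mean replicate score, as percent of positive control median, at least 50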;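 further: strain carries kanamycin resistance gene driven by streptokinase promoter and grows in 40 µg/ml kanamycin; loss of luminescence reflects streptokinase promoter inhibition or plain growth inhibition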
Ins promoter up = insulin promoter activators in MIN6 cells, imaging, high-content screening, mouse beta cells; hit rate 0.3% among 190,000; MIN6 insulin promoter-GFP reporter; stronger effect = higher value; z-score at 5 µM;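 active means z-score above 3 at 5 µM with at least 500 cells counted in the well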
Rad51 HR inh = human RAD51 strand exchange inhibitors, primary screen, biochemical, fluorescence. DNA repair protein RAD51 homolog 1 (Homo sapiens), Q06609. hRad51 DNA strand exchange, fluorescence dequenching. inhibition, % at 10 µM. hit rate 0.085% among 200,000;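 active means inhibition above 40% at the single screening dose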
Target sequence (Q06609 whole entry, looked up): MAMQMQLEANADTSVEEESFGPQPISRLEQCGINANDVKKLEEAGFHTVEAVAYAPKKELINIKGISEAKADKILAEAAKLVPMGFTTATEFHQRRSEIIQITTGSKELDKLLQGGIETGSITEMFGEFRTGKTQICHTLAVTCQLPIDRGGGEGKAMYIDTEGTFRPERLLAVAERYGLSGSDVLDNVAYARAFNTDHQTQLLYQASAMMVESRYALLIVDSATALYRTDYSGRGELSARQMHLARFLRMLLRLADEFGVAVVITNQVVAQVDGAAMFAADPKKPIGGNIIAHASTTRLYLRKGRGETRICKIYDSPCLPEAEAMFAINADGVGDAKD
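Material: human Rad51–ssDNA filaments; Probe or stimulus: labelled 47-mer dsDNA for strand exchange; Doses: single 10 µM dose; Incubation: 37 °C 15-min filament assembly, 30-min compound preincubation, 15-min exchange; Technique: FRET fluorescence dequenching, excitation 485 nm, emission 520 nm; Measure: Fluorescence-based percent inhibition, control- and blank-normalised; Benchmarks: plate control and blank wells.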
WT yeast gro inh = growth inhibition of WT strain, primary screen, mitochondrial fusion inhibitor project, WT and mutant strains, chemical genetic | mitochondrial fusion phenotypic screen | inhibition, % at 10 µM | hit rate 2.1% among 190,000 | AID 1362, 2008; in the data active means inhibition above about 58%; tested in S. cerevisiae
Autophagy mod = autophagy modulators in MEF cells, primary screen, imaging, high-content, MEF GFP-LC3 | calls only at 10 µM (by protocol) | hit rate 0.98% among 190,000 | MEF GFP-LC3 puncta imaging; test concentration mostly 10 µM;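 active means percentage of spot-positive cells more than 3 SD above its plate mean, without a fluorescence outlier flag or 80% toxicity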
Of the large screens only hits and unclear results are named; the others gave an inactive call.

CC(=O)OC(C(=O)NCc1ccc(F)cc1)c1ccccn1 (centres undefined)	Ins promoter up 3.91
COC(=O)c1c(NC(=O)Cc2cccs2)sc2c1CCCC2	SKKanGAS inh 69
C/C(=N\NC(=O)C1COc2ccccc2O1)c1cc2ccccc2o1 (centres undefined)	none
N#C/C(=C\c1ccc(Cl)cc1)C(=O)Nc1cccnc1	none (no result: WT yeast gro inh, Autophagy mod)
CC(=O)C1=C(C)NC(SCC(=O)c2ccc(Cl)cc2)=C(C#N)C1c1ccco1 (centres undefined)	Autophagy mod active (no result: KCC2 mod)
Oc1ccc(Cl)cc1-c1cc(-c2cccc(Br)c2)n[nH]1	SKKanGAS inh 53.7, WT yeast gro inh 81.6
Cc1cccc(N2C(=O)C(Oc3ccc(Cl)cc3Cl)C2C=O)c1C (centres undefined)	KCC2 mod -3.01, WT yeast gro inh 75.4 (no result: SKKanGAS inh)
CS(=O)(=O)N1N=C(c2cccs2)CC1c1ccccc1 (centres undefined)	none (no result: Rad51 HR inh, WT yeast gro inh, Autophagy mod)
Cc1ccccc1OCC(=O)NC(=S)Nc1ccc2c3c(cccc13)CC2	none (no result: Ins promoter up)
O=C(c1cc(COc2ccc(F)cc2F)on1)N1CC2C[C@@H]3CC1C[C@H](C2)C3	none (no result: KCC2 mod, Ins promoter up, Rad51 HR inh, WT yeast gro inh, Autophagy mod)
C=CCn1c(O)c(C(CC)=Nc2ccccc2NC(=O)CC)c(=O)[nH]c1=O	none (no result: KCC2 mod)
COc1cc(OC)cc(-c2nnc(NC(=O)c3ccc4c(c3)OCCO4)o2)c1	SKKanGAS inh 108.9 (no result: KCC2 mod, Ins promoter up, Rad51 HR inh, WT yeast gro inh, Autophagy mod)
O=c1c2cc(Cl)ccc2[nH]c(=S)n1Cc1cccs1	KCC2 mod 18.7
COc1cc(Cl)cc(/C=N/NC(N)=O)c1O	none
CCOc1ccc(-c2nnc(NC(=O)c3ccc(OCC(C)C)c(OC)c3)o2)cc1	SKKanGAS inh 115.2, WT yeast gro inh 64.2 (no result: KCC2 mod)
COc1ccc(/C=N/Nc2nc(C)cc(-c3ccccc3)n2)cc1OC	none (no result: KCC2 mod, Ins promoter up, Rad51 HR inh, WT yeast gro inh, Autophagy mod)
COc1cc(/C=C/c2ccc3cccc(OC)c3n2)c(O)c([N+](=O)[O-])c1	none
CCOC(=O)N1CCC(N(CCCOC)C(=O)Nc2cccc(OC)c2)CC1	none (no result: KCC2 mod)
CN1C=CC=C/C1=C1\SC(=S)N(c2ccccc2)C1=O	WT yeast gro inh 66 (no result: KCC2 mod, Rad51 HR inh)
COc1cccc(Nc2nc(-c3sc(NC(=O)CC(C)C)nc3C)cs2)c1	none
CCc1cccc2sc(N3CCN(C(=O)c4ccc([N+](=O)[O-])o4)CC3)nc12	SKKanGAS inh 59 (no result: KCC2 mod, Ins promoter up, Rad51 HR inh, WT yeast gro inh, Autophagy mod)
CCOc1ccc(CNC(=S)NCc2ccc(OCC)cc2)cc1	none
Cc1ccc(N2C(=S)N=C(Nc3ccccc3C)C23CCOC(C)(C)C3)cc1 (centres undefined)	KCC2 mod 24.2
O=c1cc(O)c2sc3nc(-c4cccnc4)cc(C(F)(F)F)c3c2[nH]1	none
O=C(COC(=O)c1ccccc1C(=O)c1ccc(Cl)c([N+](=O)[O-])c1)NC1CCCCCC1	WT yeast gro inh 77.7
CCOC(=O)c1c(CN2CCOCC2)n(-c2ccccc2)c2cc(Br)c(OC)cc12	WT yeast gro inh 73
O=C(NC(=S)Nc1ccc(Cl)cn1)c1cc([N+](=O)[O-])ccc1N1CCOCC1	none (no result: KCC2 mod, Ins promoter up, Rad51 HR inh, WT yeast gro inh, Autophagy mod)
CNc1ccccc1C(C)(C)c1cc(-c2cccc(Br)c2)no1	WT yeast gro inh 72.7 (no result: Ins promoter up, Rad51 HR inh)
CC1(C)C(Cl)C(=O)C(C(=O)c2ccccc2)C(=O)C1Cl (centres undefined)	none (no result: KCC2 mod, Ins promoter up, Rad51 HR inh, WT yeast gro inh, Autophagy mod)
Cc1cc(OCC(=O)N(C)Cc2ccccc2)ccc1Br	none (no result: KCC2 mod, Ins promoter up, Rad51 HR inh, WT yeast gro inh, Autophagy mod)
O=C(Nc1ccccc1C(=O)O)c1ccc(Br)c(S(=O)(=O)NCc2ccccc2)c1	none
COc1ccc(OCC(=O)N(C)Cc2ccccc2)cc1	Autophagy mod active
O=c1c2ccc([N+](=O)[O-])c3cccc(c32)c2nc3ccccc3n12	Autophagy mod active (no result: Rad51 HR inh)
CCSc1nnc(NC(=O)c2ccc(Br)s2)s1	none
COc1cccc(NC(=O)NNC(=O)CCc2ccc(O)c(O)c2)c1	none (no result: KCC2 mod, Ins promoter up, Rad51 HR inh, WT yeast gro inh, Autophagy mod)
O=C(OCC(=O)N1CCc2ccccc21)c1nc(Cl)ccc1Cl	none
COC(=O)c1cc(NS(=O)(=O)c2ccc(NC(C)=O)cc2)ccc1Cl	none (no result: WT yeast gro inh, Autophagy mod)
Cc1ccc(-c2csc(=S)[nH]2)cc1	KCC2 mod 99.9
COc1c(N2CCN(C(=S)NC3CC4CCC3C4)C(C)C2)c(F)cc2c(=O)c(C(=O)O)cn(C3CC3)c12 (centres undefined)	SKKanGAS inh 101.5 (no result: Rad51 HR inh, WT yeast gro inh, Autophagy mod)
N#Cc1c(NC(=S)NC(=O)C2CCCC2)sc2c1CCCCC2	SKKanGAS inh 76, WT yeast gro inh 66
COc1ccc2nc(NC(=O)CN(c3ccc(C)cc3)S(=O)(=O)c3c(C)nn(C)c3C)sc2c1	WT yeast gro inh 69.4 (no result: KCC2 mod)
